Assay type in all cases: functional
Common to all, as to settings: 96 h

Assay [1] relates to Mythimna separata. The assay can be described thus: Larvicidal activity against fourth instar larvae of Mythimna separata (Oriental armyworm) infected compound-treated corn leaves assessed as mortality at 100 mg/l measured after 4 days. In a few lines:
(§1)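 Petri dishes each infested with 10 fourth-instar larvae; percentage mortality scored 4 days after treatment. Three replicates per treatment, with the reported value the mean of the three.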

For assay [2], the system named is Mythimna separata. The experiment in a line: Larvicidal activity against fourth instar larvae ofMythimna separata (Oriental armyworm) infected compound-treated corn leaves assessed as mortality at 200 mg/l measured after 4 days. The gist of the method: as §1
Assay [3] deals with Mythimna separata. The assay can be described thus: Larvicidal activity against fourth instar larvae of Mythimna separata (Oriental armyworm) infected compound-treated corn leaves assessed as mortality at 50 mg/l measured after 4 days. In a few lines: as §1
The test system of assay [4] is Plutella xylostella. The experiment in a line: Larvicidal activity against second-instar larvae of Plutella xylostella (diamondback moth) infected in compound-treated cabbage leaves assessed as mortality at 200 mg/l measured after 4 days. In a few lines:
(§2)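 Test solutions at the different concentrations were made by dissolving compounds in DMF and adding distilled water.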

Assay [5] deals with Plutella xylostella. The assay can be described thus: Larvicidal activity against second-instar larvae of Plutella xylostella (diamondback moth) infected in compound-treated cabbage leaves assessed as mortality at 20 mg/l measured after 4 days. In a few lines: as §2
The test system of assay [6] is Mythimna separata. The assay can be described thus: Larvicidal activity against fourth instar larvae of Mythimna separata (Oriental armyworm) infected compound-treated corn leaves assessed as mortality at 10 mg/l measured after 4 days. The gist of the method:
as §1

The test system of assay [7] is Mythimna separata. The assay can be described thus: Larvicidal activity against fourth instar larvae of Mythimna separata (Oriental armyworm) infected compound-treated corn leaves assessed as mortality at 5 mg/l measured after 4 days. The gist of the method: as §1
Assay [8] deals with Mythimna separata. The experiment in a line: Larvicidal activity against fourth instar larvae of Mythimna separata (Oriental armyworm) infected compound-treated corn leaves assessed as mortality at 20 mg/l measured after 4 days. The gist of the method: as §1
Assay [9] has as its system Plutella xylostella. The assay can be described thus: Larvicidal activity against second-instar larvae of Plutella xylostella (diamondback moth) infected in compound-treated cabbage leaves assessed as mortality at 5 mg/l measured after 4 days. The gist of the method:
as §2

The test system of assay [10] is Plutella xylostella. The assay can be described thus: Larvicidal activity against second-instar larvae of Plutella xylostella (diamondback moth) infected in compound-treated cabbage leaves assessed as mortality at 2 mg/l measured after 4 days. In a few lines: as §2
The test system of assay [11] is Mythimna separata. The experiment in a line: Larvicidal activity against fourth instar larvae of Mythimna separata (Oriental armyworm) infected compound-treated corn leaves assessed as mortality at 1 mg/l measured after 4 days. In a few lines: as §1
Assay [12] concerns Mythimna separata. The experiment in a line: Larvicidal activity against fourth instar larvae of Mythimna separata (Oriental armyworm) infected compound-treated corn leaves assessed as mortality at 2.5 mg/l measured after 4 days. The gist of the method: as §1

The mortality is the share of the test organisms that died. For the compound `O=C(NC(=O)c1c(F)cccc1F)Nc1ccc(S(=O)(=O)OCCF)cc1`, the mortality at 100 µg/mL in the assay with Mythimna separata [1] was found to be 100%. In addition, the results for the mortality at 200 µg/mL with Mythimna separata [2] and in the assay with Plutella xylostella [4] were 100% and 20%, respectively. Further, in the assay with Mythimna separata [3], the mortality at 50 µg/mL came to 0%.
Turning to `O=C(NC(=O)c1c(F)cccc1F)Nc1ccc(S(=O)(=O)OCCCl)cc1`, in the assay on Mythimna separata [1], the mortality at 100 µg/mL came out at 100%. Moreover, the figures for the mortality at 200 µg/mL in the assay on Mythimna separata [2] and with Plutella xylostella [4] were 100% and 30%, respectively. The mortality at 50 µg/mL in the assay with Mythimna separata [3] is 40%.
On to `O=C(NC(=O)c1c(F)cccc1F)Nc1ccc(S(=O)(=O)OC(C(F)(F)F)C(F)(F)F)cc1`, for which the figures for the mortality at 200 µg/mL in the assay on Mythimna separata [2] and in the assay on Plutella xylostella [4] were 0% and 60%, respectively. Moreover, the mortality at 20 µg/mL with Plutella xylostella [5] came out at 20%.
In the case of `O=C(NC(=O)c1c(F)cccc1F)Nc1ccc(S(=O)(=O)OCCCCCl)cc1`, the mortality at 100 µg/mL in the assay with Mythimna separata [1] amounted to 100%. Moreover, the mortality at 200 µg/mL with Mythimna separata [2] is 100%; in the assay with Plutella xylostella [4], 20%. Besides, in the assay on Mythimna separata [3], the mortality at 50 µg/mL is 20%.
Take `CCCCCOS(=O)(=O)c1ccc(NC(=O)NC(=O)c2c(F)cccc2F)cc1`: in the assay with Mythimna separata [1], the mortality at 100 µg/mL came to 100%. The mortality at 200 µg/mL in the assay on Mythimna separata [2] is 100%; in the assay with Plutella xylostella [4], 30%. For the same compound, the mortality at 50 µg/mL in the assay with Mythimna separata [3] came to 60%. For the same compound, the mortality at 10 µg/mL in the assay on Mythimna separata [6] was 95%.
As to `CC(C)(C)NC(=O)c1ccc(NC(=O)NC(=O)c2c(F)cccc2F)cc1`, the mortality at 100 µg/mL in the assay on Mythimna separata [1] is 100%. Further, the mortality at 200 µg/mL is 100% in the assay on Mythimna separata [2] and 0% in the assay on Plutella xylostella [4]. In addition, in the assay on Mythimna separata [3], the mortality at 50 µg/mL came out at 50%.
Turning to `CC(C)N(C(=O)c1ccc(NC(=O)NC(=O)c2c(F)cccc2F)cc1)C(C)C`, the mortality at 200 µg/mL in the assay with Mythimna separata [2] was determined as 0%. For the same compound, the mortality at 20 µg/mL with Plutella xylostella [5] came to 100%.
For `CN(C(=O)c1ccc(NC(=O)NC(=O)c2c(F)cccc2F)cc1)c1ccc(Cl)cc1`, the mortality at 200 µg/mL with Mythimna separata [2] and with Plutella xylostella [4] was 0% each time.
`O=C(NC(=O)c1c(F)cccc1F)Nc1ccc(C(=O)Nc2ccc(Cl)cc2)cc1`: the mortality at 200 µg/mL with Mythimna separata [2] and with Plutella xylostella [4] was 0% throughout.
As for `CCCCNC(=O)c1ccc(NC(=O)NC(=O)c2c(F)cccc2F)cc1`, the mortality at 200 µg/mL in the assay on Mythimna separata [2] and in the assay on Plutella xylostella [4] was 0% throughout.
For `O=C(NC(=O)c1c(F)cccc1F)Nc1ccc(C(=O)N2CCOCC2)cc1`, the mortality at 200 µg/mL in the assay on Mythimna separata [2] and in the assay with Plutella xylostella [4] was 0% each time.
As to `CC(C)(C)c1ccc(CNC(=O)c2ccc(NC(=O)NC(=O)c3c(F)cccc3F)cc2)cc1`, the mortality at 200 µg/mL in the assay on Mythimna separata [2] and in the assay with Plutella xylostella [4] was 0% in each case.
Consider `O=C(NC(=O)c1c(F)cccc1F)Nc1ccc(S(=O)(=O)Oc2ccc(Cl)cc2)cc1`, for which the mortality at 200 µg/mL in the assay on Mythimna separata [2] and in the assay on Plutella xylostella [4] was 0% in each case.
Take `CC1CCC(C(C)C)C(OS(=O)(=O)c2ccc(NC(=O)NC(=O)c3c(F)cccc3F)cc2)C1` (stereo not drawn): the mortality at 200 µg/mL in the assay on Mythimna separata [2] and in the assay on Plutella xylostella [4] was 0% in each case.
Take `O=C(NC(=O)c1c(F)cccc1F)Nc1ccc(S(=O)(=O)OCC(F)(F)F)cc1`: the values for the mortality at 5 µg/mL with Mythimna separata [7] and with Plutella xylostella [9] were 60% and 90%, respectively. Moreover, the mortality at 100 µg/mL in the assay with Mythimna separata [1] came to 100%. The mortality at 200 µg/mL in the assay on Mythimna separata [2] and in the assay on Plutella xylostella [4] was 100% each time. Further, the mortality at 20 µg/mL in the assay on Mythimna separata [8] and in the assay with Plutella xylostella [5] was 100% each time. Also, in the assay with Mythimna separata [3], the mortality at 50 µg/mL came to 100%. For the same compound, the mortality at 10 µg/mL with Mythimna separata [6] was determined as 100%. Moreover, the mortality at 2 µg/mL with Plutella xylostella [10] is 40%.
As for `O=C(NC(=O)c1c(F)cccc1F)Nc1ccc(CO/N=C(/c2ccc(Cl)cc2)C2CC2)cc1` [FLUCYCLOXURON], the mortality at 5 µg/mL in the assay with Mythimna separata [7] stood at 90%. For the same compound, the mortality at 1 µg/mL in the assay with Mythimna separata [11] came to 10%. Besides, the mortality at 2.5 µg/mL with Mythimna separata [12] was found to be 50%.

For the origin of these results see ChEMBL document CHEMBL3046550, “Design, synthesis, and insecticidal evaluation of new benzoylureas containing amide and sulfonate groups based on the sulfonylurea receptor protein binding site for diflubenzuron and glibenclamide” (2013).
